Measured values reported in ChEMBL document CHEMBL5325427.
In brackets after ≈: the same amount, converted by molar mass. Activity calls are given as the source filed them. No cut-off for these calls is given here.

Legend:
[1] = Selectivity index, ratio of CC50 for African green monkey Vero E6 cells to IC50 for antiviral activity against MERS-CoV NRCE-HKU270 infected in Vero E6 cells; type: toxicity, cell-based, Vero C1008; conditions: read-out: Ratio CC50/IC50
[2] = Aqueous solubility of the compound in PBS buffer at pH 7.4 at 200 uM by microplate reader method; type: physicochemical
[3] = test system: SARS-CoV-2; assay: Antiviral activity against SARS CoV-2 infected in human Caco-2 cells assessed as reduction in OAS1 expression at 20 ug/ml preincubated with cells for 24 hrs followed by viral infection and measured after 3 to 12 hrs by real-time PCR assay; type: functional, organism-based; conditions: Severe acute respiratory syndrome coronavirus 2, dose 20.0 µg/ml, time lower 27.0 hrs, time upper […]
[4] = test system: SARS-CoV-2; assay: Antiviral activity against SARS CoV-2 infected in human Caco-2 cells assessed as reduction in IL-6 expression at 20 ug/ml preincubated with cells for 24 hrs followed by viral infection and measured after 3 to 12 hrs by real-time PCR assay; type: functional, organism-based; conditions: Severe acute respiratory syndrome coronavirus 2, dose 20.0 µg/ml, time lower 27.0 hrs, time upper […]
[5] = test system: Vero C1008; assay: Cytotoxicity against African green monkey Vero E6 cells measured after 72 hrs by crystal violet staining based analysis; type: toxicity, cell-based; conditions: chlorocebus sabaeus, vero c1008, 72 h
In short: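 Vero-E6 cells were seeded at 3 × 10^5 cells/mL, grown 24 h at 37 °C with 5% CO2, then given graded compound concentrations in triplicate for 72 h. Stocks were made in 10% DMSO in DMEM. Cells were fixed in 10% formalin, stained with 0.1% crystal violet, dissolved in methanol and read at A570. CC50 was taken by nonlinear regression of log concentration versus normalised response against untreated cells.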

[6] = Toxicity in Balb/c mouse assessed as effect on total bilirubin at 12.5 to 25 mg/kg; type: organism-based; conditions: in vivo, dose 12.5-25 mg/kg
In short: (§1)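 Female Balb/c mice were randomised to vehicle (0.5% DMSO in PBS) or 12.5 or 25 mg/kg intraperitoneally daily for 14 days, then followed 12 days after treatment. Body weight, haematology and blood chemistry were compared with vehicle controls; n = 3–5.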

[7] = test system: SARS-CoV-2; assay: Antiviral activity against SARS CoV-2 HCoV-19/Egypt/NRC-1/2020 infected in human Caco-2 cells assessed as reduction in spike RNA expression at 20 ug/ml pre-infected with virus for 1 hr followed by cell addition for 1 hr and measured after 6 to 12 hrs by RT-PCR analysis; type: functional, organism-based; conditions: Severe acute respiratory syndrome coronavirus 2, dose 20.0 µg/ml, time 8-14 hrs
[8] = Permeability of the compound across apical to basolateral side in human Caco-2 cells at pH 6.5 to 7.4; type: ADME, cell-based; conditions: Caco-2, pH 6.5, read-out: permeability
In short: (§2)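 Caco-2 cells (0.5 × 10^6/well) were grown 7 days on collagen-coated transwell filters. Compound was dosed at 50, 75 and 100 μM input in 1% DMSO/HBSS, apical pH 6.5 and basolateral pH 7.4. Samples were taken every 30 min for 2 h in duplicate and quantified by LC/MS/MS. Papp was calculated from receiver concentration, time, area and mid-point donor and receiver concentrations. Monolayer integrity required fluorescein Papp below 1.5 × 10−6 cm/s.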

[9] = Permeability of the compound across apical to basolateral side in human Caco-2 cells assessed as drug recovery at pH 6.5 to 7.4; type: ADME, cell-based; conditions: Caco-2, pH 6.5, read-out: Drug recovery; in short: as §2
[10] = Toxicity in Balb/c mouse assessed as effect on albumin at 12.5 to 25 mg/kg; type: organism-based; conditions: in vivo, dose 12.5-25 mg/kg; in short: as §1
[11] = Toxicity in Balb/c mouse assessed as histological changes in liver by measuring toxicity score at 25 mg/kg by H and E staining based analysis; type: organism-based; conditions: in vivo
In short: (§3)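 After the 14-day daily intraperitoneal dosing (12.5 or 25 mg/kg, female Balb/c), liver, kidney, spleen, heart and lung were fixed 24 h in 10% neutral-buffered formalin and paraffin-embedded. Sections of 4 μm were stained with H&E. Lesions were scored nil 0, mild 1, moderate 2, severe 3.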

[12] = Stability in human liver microsomes assessed as half life at 1 uM in presence of NADPH by LC-MS-MS analysis; type: ADME, Microsome
[13] = Toxicity in Balb/c mouse assessed as change in histological variation in spleen at 12.5 to 25 mg/kg by H and E staining based analysis; type: organism-based; conditions: in vivo, dose 12.5-25 mg/kg; in short: as §3
[14] = Stability in human microsomes assessed as compound remaining at 1 uM measured after 60 mins in absence of NADPH by LC-MS-MS analysis; type: ADME, Microsome; conditions: read-out: Stability
In short: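 Compound was incubated in liver microsomes without NADPH. Percent remaining was measured after 60 min.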

[15] = Toxicity in Balb/c mouse assessed as effect on total protein at 12.5 to 25 mg/kg; type: organism-based; conditions: in vivo, dose 12.5-25 mg/kg; in short: as §1
[16] = target: Replicase polyprotein 1ab (Severe acute respiratory syndrome coronavirus 2) (UniProt P0DTD1); assay: Inhibition of SARS-CoV-2 3CLpro at 10 ug/ml preincubated with enzyme for 30 mins followed by substrate addition and measured after 4 hrs by fluorescence based analysis; conditions: dose 10.0 µg/ml, time 4.5 hrs
In short: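 Recombinant SARS-CoV-2 3CLpro (1.5 ng/μl) was pre-incubated with compound 30 min at RT. Fluorogenic substrate was added to a final 40 μM and incubated 4 h at RT. Fluorescence was read at Ex 360/Em 460 nm. Wells were run in triplicate and blank was subtracted.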

[17] = Toxicity in Balb/c mouse assessed as change in histological variation in lung at 12.5 to 25 mg/kg by H and E staining based analysis; type: organism-based; conditions: in vivo, dose 12.5-25 mg/kg; in short: as §3

Question: What does the source list for `COc1ccc2[nH]c3c(c2c1)C[C@]1(OC)CC[C@H]2c4[nH]c5ccccc5c4CCN2[C@@H]1C3`?
Answer: selectivity ratio [1]: 8.96; solubility at 200 µM [2]: 166 µM (≈ 71 µg/mL); Activity [3]: Active; Activity [4]: Active; CC50 [5]: 55.63 µg/mL (≈ 130 µM); Activity [6]: Non-Toxic; Activity [7]: Active; Papp A→B [8]: 5.9 ×10⁻⁶ cm/s; recovery [9]: 77%; Activity [10]: Non-Toxic; Activity [11]: 0; t1/2 [12]: > 60 min; Activity [13]: Non-Toxic; remaining at 1 h, 1 µM [14]: 102%; Activity [15]: Non-Toxic; inhibition [16]: inactive; Activity [17]: Non-Toxic
